Measured values taken from paper PMC5060091 (ChemMedChem, 2016).
Converted amounts (≈) assume the structure as drawn. Like-named read-outs stand apart in the source and are kept apart here.

Legend:
[1] = test system: Aspergillus flavus ATCC MYA-3631; test: MIC, broth dilution, strain K; assay type: cell-based; details: Aspergillus flavus
[2] = test system: Aspergillus terreus ATCC MYA-3633; test: MIC, broth dilution, strain M; assay type: cell-based; details: Aspergillus terreus
[3] = test system: Candida albicans ATCC 10231; details: strain A; azoles; previously reported; cited from earlier work
[4] = test system: C. albicans ATCC 64124; details: strain B; azoles; previously reported; cited from earlier work
[5] = test system: C. albicans ATCC MYA-2876(S); details: strain C; azoles; previously reported; cited from earlier work
[6] = test system: C. albicans ATCC 90819(R); details: strain D; azoles; previously reported; cited from earlier work
[7] = test system: C. albicans ATCC MYA-2310(S); details: strain E; azoles; previously reported; cited from earlier work
[8] = test system: C. albicans ATCC MYA-1237(R); details: strain F; azoles; previously reported; cited from earlier work
[9] = test system: C. albicans ATCC MYA-1003(R); details: strain G; azoles; previously reported; cited from earlier work
[10] = test system: Aspergillus nidulans ATCC 38163; details: strain L; previously reported; cited from earlier work
[11] = test system: C. albicans ATCC 10231 (strain A); test: ROS induction assay; assay type: cell-based, Candida albicans; details: 1× and 2× MIC, 1-h treatment; H2O2 1 mM
How it was run: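 C. albicans ATCC 10231 cells were incubated 1 h at 37 °C with test compound at 1× or 2× MIC, with no drug (negative control), or with 1 mM H₂O₂ (positive control). DCFH-DA (40 µg/mL) was then added. ROS were detected and imaged by fluorescence microscopy.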

[12] = read-out: MIC (MIC-0) in µM (parentheses)

SMILES | MIC (MIC-2) [4] [µg/mL] | MIC (MIC-2) in µM (parentheses) [4] [µM] | MIC (MIC-2) [5] [µg/mL] | MIC (MIC-2) in µM (parentheses) [5] [µM] | MIC (MIC-2) [6] [µg/mL] | MIC (MIC-2) in µM (parentheses) [6] [µM] | MIC (MIC-2) [7] [µg/mL] | MIC (MIC-2) in µM (parentheses) [7] [µM] | further results
CCC(C)n1ncn(-c2ccc(N3CCN(c4ccc(OCC5COC(Cn6cncn6)(c6ccc(Cl)cc6Cl)O5)cc4)CC3)cc2)c1=O (centres unmarked) [ITC, itraconazole] | > 62.5 | > 88.6 | 7.8 (≈ 11.1 µM) | 11.1 (≈ 7.83 µg/mL) | 31.2 (≈ 44.2 µM) | 44.2 (≈ 31.2 µg/mL) | 31.2 (≈ 44.2 µM) | 44.2 (≈ 31.2 µg/mL) | MIC ([1]; read-out: MIC (MIC-0)): 0.48 µg/mL; MIC [1, 12]: 0.68 µM; MIC ([2]; read-out: MIC (MIC-0)): 0.975 µg/mL; MIC [2, 12]: 1.38 µM; MIC (MIC-2) [3]: 0.5 µg/mL (≈ 0.709 µM); MIC (MIC-2) in µM (parentheses) [3]: 0.71 µM (≈ 0.501 µg/mL); MIC (MIC-2) [8]: 31.2 µg/mL (≈ 44.2 µM); MIC (MIC-2) in µM (parentheses) [8]: 44.2 µM (≈ 31.2 µg/mL); MIC (MIC-2) [9]: 31.2 µg/mL (≈ 44.2 µM); MIC (MIC-2) in µM (parentheses) [9]: 44.2 µM (≈ 31.2 µg/mL); MIC (MIC-0) [10]: 0.195 µg/mL (≈ 0.276 µM); MIC (MIC-0) in µM (parentheses) [10]: 0.28 µM (≈ 0.198 µg/mL)
OO [H2O2] |  |  |  |  |  |  |  |  | ROS induction (DCFH-DA fluorescence) [11]: highly fluorescent
OC(Cn1cncn1)(Cn1cncn1)c1ccc(F)cc1F [FLC, fluconazole] | > 125 | > 408 | 15.6 (≈ 50.9 µM) | 51.0 (≈ 15.6 µg/mL) | > 125 | > 408 | > 125 | > 408 | 
